From ChEMBL document CHEMBL4513216, “Probing the Open Global Health Chemical Diversity Library for Multistage-Active Starting Points for Next-Generation Antimalarials” (ACS Infect Dis, 2020) come the findings set out here.

The nature of the data set: Toxicity liver stage against HepG2, at 10uM. Particulars: human, HepG2-A16-CD81EGFP cells; read-out: INHIBITION
It is filed as cell-based. More on the design: test concentration 10 uM, cell line HepG2-A16-CD81EGFP. In short, it runs like this: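 Uninfected HepG2-A16-CD81EGFP cells, 3 × 10^3 per well, 1536-well, plated on prespotted compound at 10 μM final, parasite-free screening media added to match infected plates; puromycin 10 μM positive, DMSO 0.5% negative; run in parallel with 48 h PbLuc assay at 37 °C, 5% CO2; viability by CellTiter-Glo luminescence, normalized to controls.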

With `CCc1nnc2n1CCN(c1nc(C)cc(N(C)C)n1)C2`, the cytotoxicity at 10 µM is -5.89%.
In the case of `O=C(NCCn1cccn1)C1CCC(=O)N(CC2CCCCC2)C1` (stereo unspecified) it was 6.8%; in that of `CCOc1cccc(COC(=O)c2ccc(Cl)cn2)n1`, -3.44%.
As for `CSCC(=O)N1CCCCC1Cn1cc(C)cn1` (stereo unspecified), the figure is -8.24%; as for `Cc1cc(CC(=O)N(C)Cc2cccc(OC(C)C)c2)n[nH]1`, 1.1%.
In the case of `Cc1cc(S(=O)(=O)NCC2CNCCOC2)c(C)cc1Cl` (stereo unspecified) it was -0.708%; in that of `O=C(NCc1cccc(-n2cncn2)c1)NCC(C1CC1)C1CC1`, 6.03%.
Take `CC(C)c1noc(CN2CCN(C(=O)OC(C)(C)C)C(C)C2)n1` (stereo unspecified): the cytotoxicity at 10 µM turned out to be 2.24%.
With `Cc1csc(N2CCN(CCCN3CCCC3=O)CC2)n1`, the cytotoxicity at 10 µM was determined as 3.92%.
As for `CC(=O)c1sc2nc3c(c(C(F)(F)F)c2c1N)CN(C(C)=O)CC3`, the figure is -26%; as for `O=C(C1CSc2ccccc2O1)N1CCN(CCO)CC1` (stereo unspecified), -6.29%; as for `Cc1cccc2c1C(=O)NC(c1cnc(C3CCC3)s1)N2` (stereo unspecified), -3.33%.
In the case of `Cc1c[nH]c(C2CN(Cc3ccccc3C(=O)O)CCO2)n1` (stereo unspecified) it was -0.822%; in that of `CN1CCN(S(C)(=O)=O)c2cc(F)ccc21`, -1.15%; in that of `Cn1cncc1CNC1CC2(CCN(S(C)(=O)=O)CC2)c2ccccc21` (stereo unspecified), 1.55%.
In the case of `COCC(=O)N1CCC2(CC(C(=O)NCc3cccnc3)=NO2)C1` (stereo unspecified) it was -1.34%.
As for `COCC1(CNC(=O)[C@@]23CNC[C@@H]2CN(C2CCCC2)C3)CC1`, the cytotoxicity at 10 µM was -11.9%.
In the case of `O=C1OCCN1CC(=O)N1C[C@@H]2CC[C@H]1CN(C(=O)c1cccnc1)C2` it was 11.6%.
In the case of `CC(=O)N1C[C@H](c2cc(O)nc(C)n2)[C@@H](c2ccccc2F)C1` it was 1.65%; in that of `Cn1cc(NC(=O)CNC(=O)N2CCN(c3cccc(Cl)c3)CC2)cn1`, 2.93%.
As for `CC(C)(C)c1ccn(C2(C(=O)O)CCN(c3ccncc3F)CC2)n1`, the figure is -0.423%; as for `CCN(C)c1ncnc2c1CCN(CC1CCOC1)CC2` (stereo unspecified), -79.3%.
Take `Cc1ccc(C(O)CNC(=O)NCc2csc(C)n2)cc1` (stereo unspecified): the cytotoxicity at 10 µM is -5.13%.
As for `CC(=O)N1CCN(C(=O)NC(C)C)CC2(CNC(=O)C2)C1` (stereo unspecified), the figure is -1.63%.
As for `Cc1ccc(N2CCCN(C(=O)CC3C=CCC3)CC2)nn1` (stereo unspecified), the figure is -9.2%.
Regarding `CCNC(=O)c1ccc(CNCc2c(C)nn(C)c2N(C)C)cc1`, the cytotoxicity at 10 µM was found to be 1.71%.
For the compound `Cc1cc(NC(=O)COC(=O)c2ccc(F)cc2Br)n(C)n1`, the cytotoxicity at 10 µM came to 6.03%.
In the case of `CC(C)Cn1cc(C(=O)NC2CCS(=O)(=O)C2)c2ccccc2c1=O` (stereo unspecified) it was 0.724%; in that of `Fc1ccc(OCCCN2CCCC(Cn3cncn3)C2)cc1` (stereo unspecified), -7.81%.
As for `CCOCCCNC(=O)NC(C)c1ccc(-n2cncn2)cc1` (stereo unspecified), the figure is 3.31%.
As for `NC(=O)C1CCN(C(=O)C2SCCc3sccc32)CC1` (stereo unspecified), the figure is -6.02%; as for `COc1cc(N2CCC3(CCCN(C(=O)c4cccnc4)C3)C2)ncn1` (stereo unspecified), -149%; as for `O=S(=O)(CCCn1cncn1)Cc1ccccc1Cl`, -5.91%.
`CN1C(=O)CCC12CCC(NC(=O)NCc1cccnc1)CC2` (stereo unspecified): the cytotoxicity at 10 µM was -99.8%.
In the case of `O=S(=O)(NC1=NCN(CCc2ccccc2)CN1)c1ccc(F)cc1` it was 3.47%; in that of `Clc1cc(NCc2ncc[nH]2)nc2[nH]ccc12`, 6.68%.
In the case of `c1csc(CN2CCOCC3(CCN(C4CCOCC4)C3)C2)n1` (stereo unspecified) it was 0.487%; in that of `O=C(CC1CC1)N[C@@H]1CN(C(=O)c2ccsc2)C[C@@H]2CCCO[C@@H]21`, -109%.
In the case of `CSc1ccc(CNc2ccccc2CN2CCC(O)CC2)cc1` it was -4.75%; in that of `CCOc1ccccc1OC1CCN(C(=O)c2cnsn2)CC1`, 0.32%.
For the compound `O=C1CCCN1Cc1nnc2n1CCN(Cc1ccoc1)CC2`, the cytotoxicity at 10 µM was 2.72%.
In the case of `CS(=O)(=O)NC1CCN(C(=O)CCC2CCCO2)CC1` (stereo unspecified) it was -0.367%.
In the case of `CC(NC(=O)N(C)Cc1ccncc1)c1nncn1C` (stereo unspecified) it was 2.57%.
In the case of `CCc1c(C(=O)NCC2CCS(=O)(=O)C2)cnn1-c1ccccc1` (stereo unspecified), the cytotoxicity at 10 µM is -8.22%.
In the case of `O=C(N1CCOCC1)N1CCN(c2ccnc3ccsc23)CC1` it was -4.48%; in that of `CC(C)Oc1cc(N2CCC(C(N)=O)CC2)nc(N)n1`, 2.96%; in that of `Cn1cnc(CN2Cc3nccn3CC2c2ccccc2)c1` (stereo unspecified), 2.98%.
In the case of `CC(C)c1nc2n(n1)CC(NCc1nc(-c3cccnc3)no1)CC2` (stereo unspecified), the cytotoxicity at 10 µM was determined as 4.04%.
In the case of `COC(=O)c1ccoc1CN(C)Cc1ccccc1` it was 3.3%; in that of `Cc1ccc(CN2C[C@@H]3COC[C@H](NS(C)(=O)=O)[C@@H]3C2)o1`, 0.415%; in that of `Cc1cc(C2CCCN2C(=O)NCc2cccnc2OC(C)C)on1` (stereo unspecified), -9.63%.
In the case of `O=C(c1cscn1)N1CCC2(CN(Cc3ccsc3)C2)C1` it was 4.06%.
In the case of `CN(C)C1CCN(C(=O)c2ccnn2-c2ccc3ccccn23)CC1`, the cytotoxicity at 10 µM was -114%.
In the case of `CCC(C)NC(=O)c1ccc(CNC(=O)CCC(C)C)cc1` (stereo unspecified) it was 2.27%; in that of `CCN1CC(C(=O)N2CCN(c3cnn(C)c(=O)c3)CC2)CCC1=O` (stereo unspecified), 0.508%.
In the case of `Cc1cc(C)c(CNC(=O)C(C)Oc2ccccc2C#N)c(=O)[nH]1` (stereo unspecified) it was 4.59%; in that of `Cc1cc(CN2CCC(CNS(=O)(=O)c3ccc(Br)s3)CC2)c(C)o1`, -2.72%.
As for `CC(C)N(C)Cc1cnc2n1CCN(C(=O)Cc1ccccn1)C2`, the figure is -0.405%; as for `CCN1CC(CN(C)Cc2nc(-c3ccc(F)cc3)oc2C)CC1=O` (stereo unspecified), -2.22%.
`c1csc(-c2noc(CNCCn3cccn3)n2)c1`: the cytotoxicity at 10 µM was -8.21%.
Turning to `O=C1CCCN1CCCC(=O)N1CCCC(c2ccn[nH]2)C1` (stereo unspecified), the cytotoxicity at 10 µM is -22.8%.
As for `Nc1ncncc1-c1noc([C@@H]2CCCN2CC2CC2)n1`, the figure is -1.18%; as for `OCC(O)CSCc1cn(-c2ccc(Cl)c(Cl)c2)nn1` (stereo unspecified), 8.55%.
In the case of `Cc1nc(CNC(=O)c2cc(COc3cccc(F)c3)[nH]n2)n[nH]1` it was -2.52%; in that of `CC(c1cccc(-c2ncccc2F)c1)N(C)C` (stereo unspecified), -19.4%; in that of `CN1CCNC(=O)C12CCN(C(=O)c1ccc3[nH]c(=O)[nH]c3c1)CC2`, 0.5%.
As for `CC(=O)Nc1cc(CCC2CCN(C(=O)c3ccccn3)CC2)ccn1`, the figure is -0.331%; as for `Cc1ccccc1N1CCCN(C(=O)CN2C(=O)OC[C@@H]2C(C)C)CC1`, 4.02%.
In the case of `CC(=O)Nc1cccc(CN2CCCC2C(=O)Nc2nccs2)c1` (stereo unspecified), the cytotoxicity at 10 µM was determined as 6.12%.
As for `O=C(NC[C@]1(O)CN(Cc2ncccc2F)C[C@H]1O)c1cc[nH]n1`, the figure is -6.07%; as for `c1cncc(OC[C@@]23CCC[C@@H]2CN(C2CCOCC2)C3)c1`, -0.0916%; as for `CCn1c(C)nnc1SCCNC(=O)Cn1cnc2ccccc2c1=O`, 8.28%.
As for `CCCC(=O)N1CCC(Nc2nc(O)cc(-c3ccsc3)n2)CC1`, the figure is 5.46%.
As for `COc1nc2c(cc1C(=O)NCc1noc(Cc3cccs3)n1)CCC2`, the figure is -6.36%.
As for `CC(=O)NCCC(Cc1ccccc1)c1ccco1` (stereo unspecified), the cytotoxicity at 10 µM was -1.24%.
In the case of `CCS(=O)(=O)CCN1CCC(N(C)Cc2ncc(C)o2)C1` (stereo unspecified) it was 1.75%.
As for `CC(C)c1cc(C(=O)N2CCN(c3ncc4c(n3)CCOC4)CC2)on1`, the figure is 1.57%; as for `O=C(C1CCCC1)N1CCC(C2CCN(Cc3ccc(Cl)cc3)C2)CC1` (stereo unspecified), -2.45%; as for `CN1CCN(C2CCN(Cc3ccc(Cl)s3)CC2)C1=O`, 11.2%.
In the case of `COC(=O)N1CCCN(Cn2nc(C)c(Br)c2C)CC1` it was 8.38%; in that of `Cc1c(C(=O)N2CCCC(C(=O)c3nccn3C)C2)c[nH]c(=O)c1C#N` (stereo unspecified), 5.73%; in that of `Fc1ccc(-c2cc(NCCC3CCOC3)n3nccc3n2)cc1` (stereo unspecified), 2.8%.
As for `Cc1nc(C)n(CC2CCCN(Cc3nnc(C(C)(C)C)o3)C2)n1` (stereo unspecified), the cytotoxicity at 10 µM is -11%.
As for `CC(C)N(C)C(=O)C1=NOC2(CCN(C(=O)c3ccccn3)C2)C1` (stereo unspecified), the figure is -13.4%.
As to `Cc1nccn1C1(C(=O)O)CCN(Cc2ccc3occc3c2)CC1`, the cytotoxicity at 10 µM was -1.61%.
Take `CCC(NC(=O)CC1CCN(CC)CC1)c1cn2cccnc2n1` (stereo unspecified): the cytotoxicity at 10 µM worked out at 2.46%.
As for `Cc1cc2ccccc2n1CCC(=O)N1CCCC(O)(CN(C)C)CC1` (stereo unspecified), the figure is -1.88%.
In the case of `Cc1cccc(CN2CCCC(c3nccs3)C2)n1` (stereo unspecified) it was 8.38%; in that of `O=C(Nc1ccccc1-c1ccccc1)N1C[C@@H]2CNC[C@]2(C(=O)O)C1`, -40.5%.
As for `c1ccc(C2CN(c3ncnc4[nH]cnc34)CCO2)cc1` (stereo unspecified), the figure is 9.42%.
As to `Cc1cc(Cl)c(C)c(S(=O)(=O)N2CCN(Cc3ccncc3)CC2)c1Cl`, the cytotoxicity at 10 µM came to 1.76%.
In the case of `CCC(=O)N1CC[C@@H]2[C@H](CC1)N(Cc1cccc(C)n1)CCS2(=O)=O` it was -1.31%.
On to `O=C(CCC(=O)N1CCC(OCc2cccnc2)CC1)c1ccccc1`, for which the cytotoxicity at 10 µM is -3.33%.
In the case of `Cn1ccc(NC(=O)CN2C[C@@H]3CC[C@H]2CN(Cc2ccccn2)C3)n1` it was 0.936%.
In the case of `CCOC(=O)c1nnc2ccccc2c1N1CCOC(C)(C)C1` it was 13.8%; in that of `CNC(=O)C1(C)CCCN1Cc1cnn(C)c1C` (stereo unspecified), 5.45%.
